Reference: ChEMBL document CHEMBL5653631, “A Potent and Selective ULK1 Inhibitor Suppresses Autophagy and Sensitizes Cancer Cells to Nutrient Stress” (iScience, 2018)

Legend:
[1] = molecular target: Mitogen-activated protein kinase kinase kinase kinase 4 (Homo sapiens) (UniProt O95819); assay: Inhibition of human recombinant HGK at 40 nM related to control ULK1
[2] = molecular target: Serine/threonine-protein kinase SIK1 (Homo sapiens) (UniProt P57059); assay: Inhibition of human recombinant SIK at 15 nM related to control ULK1
[3] = molecular target: Serine/threonine-protein kinase ATR (Homo sapiens) (UniProt Q13535); assay: Inhibition of human recombinant ATR at 500 nM related to control ULK1
Method in brief: (§1)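 Panel of 327 recombinant human kinases, each assayed in vitro by radiometric activity assay in duplicate at a single inhibitor concentration per compound, chosen with reference to its ULK1 inhibition. Activity remaining was expressed as percent of vehicle control, and percent inhibition was calculated as 100 minus percent activity remaining.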

[4] = molecular target: Misshapen-like kinase 1 (Homo sapiens) (UniProt Q8N4C8); assay: Inhibition of human recombinant MINK at 500 nM in presence of ATP by radiometric assay relative to control
[5] = molecular target: T1, Serine/threonine-protein kinase 3 (Homo sapiens) (UniProt Q13188); assay: Inhibition of human recombinant MST2 at 500 nM in presence of ATP by radiometric assay relative to control
T1 sequence (whole entry): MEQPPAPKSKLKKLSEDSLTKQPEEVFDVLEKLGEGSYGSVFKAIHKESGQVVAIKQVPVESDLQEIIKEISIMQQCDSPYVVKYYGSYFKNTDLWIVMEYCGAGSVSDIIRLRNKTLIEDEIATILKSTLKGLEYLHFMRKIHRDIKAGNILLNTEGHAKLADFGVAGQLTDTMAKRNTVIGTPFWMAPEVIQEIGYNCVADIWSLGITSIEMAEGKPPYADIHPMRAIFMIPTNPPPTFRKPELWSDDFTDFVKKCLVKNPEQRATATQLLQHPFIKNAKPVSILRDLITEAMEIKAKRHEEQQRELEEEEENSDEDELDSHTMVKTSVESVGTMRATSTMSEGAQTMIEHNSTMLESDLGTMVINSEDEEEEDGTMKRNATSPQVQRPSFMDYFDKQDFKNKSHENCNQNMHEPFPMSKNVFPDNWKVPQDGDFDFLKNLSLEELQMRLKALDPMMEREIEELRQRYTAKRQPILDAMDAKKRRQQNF

[6] = molecular target: T2, Mitogen-activated protein kinase kinase kinase 5 (Homo sapiens) (UniProt Q99683); assay: Inhibition of human recombinant MAP3K5 at 500 nM related to control ULK1
T2 sequence (whole entry): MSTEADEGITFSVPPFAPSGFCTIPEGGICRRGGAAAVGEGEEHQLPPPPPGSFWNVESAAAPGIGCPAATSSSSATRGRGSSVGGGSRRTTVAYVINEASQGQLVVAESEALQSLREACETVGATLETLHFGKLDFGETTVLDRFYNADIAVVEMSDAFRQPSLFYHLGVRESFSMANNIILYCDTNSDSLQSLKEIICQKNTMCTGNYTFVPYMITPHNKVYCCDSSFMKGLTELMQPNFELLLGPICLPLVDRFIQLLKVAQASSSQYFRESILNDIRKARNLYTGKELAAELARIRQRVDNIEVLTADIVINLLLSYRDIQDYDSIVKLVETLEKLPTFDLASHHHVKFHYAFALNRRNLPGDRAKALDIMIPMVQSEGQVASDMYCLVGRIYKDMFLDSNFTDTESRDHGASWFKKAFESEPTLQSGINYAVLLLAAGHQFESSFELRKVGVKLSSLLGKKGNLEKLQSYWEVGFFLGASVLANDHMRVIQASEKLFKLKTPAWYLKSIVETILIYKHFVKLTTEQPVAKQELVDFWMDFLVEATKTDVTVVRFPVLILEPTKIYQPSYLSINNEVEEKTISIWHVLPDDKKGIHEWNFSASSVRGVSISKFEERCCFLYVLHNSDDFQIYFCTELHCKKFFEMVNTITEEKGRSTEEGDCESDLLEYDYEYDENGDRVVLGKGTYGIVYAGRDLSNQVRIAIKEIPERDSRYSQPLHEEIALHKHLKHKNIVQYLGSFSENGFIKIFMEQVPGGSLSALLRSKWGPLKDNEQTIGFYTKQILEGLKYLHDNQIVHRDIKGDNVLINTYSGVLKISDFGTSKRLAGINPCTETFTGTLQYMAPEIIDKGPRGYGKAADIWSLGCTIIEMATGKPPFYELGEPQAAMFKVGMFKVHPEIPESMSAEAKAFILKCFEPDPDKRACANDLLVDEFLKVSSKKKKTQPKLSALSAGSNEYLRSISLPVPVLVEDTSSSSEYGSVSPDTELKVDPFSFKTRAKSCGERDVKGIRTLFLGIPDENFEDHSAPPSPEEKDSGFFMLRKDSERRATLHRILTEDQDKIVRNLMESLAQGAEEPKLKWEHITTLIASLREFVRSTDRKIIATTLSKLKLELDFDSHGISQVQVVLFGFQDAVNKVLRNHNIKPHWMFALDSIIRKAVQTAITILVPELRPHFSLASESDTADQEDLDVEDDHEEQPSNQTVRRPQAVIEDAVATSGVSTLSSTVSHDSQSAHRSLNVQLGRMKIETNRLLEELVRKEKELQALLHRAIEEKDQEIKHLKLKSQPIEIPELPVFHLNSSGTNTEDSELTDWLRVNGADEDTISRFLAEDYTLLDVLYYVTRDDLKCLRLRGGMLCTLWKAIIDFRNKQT

[7] = molecular target: Proto-oncogene tyrosine-protein kinase receptor Ret (Homo sapiens) (UniProt P07949); assay: Inhibition of human recombinant RET at 500 nM related to control ULK1
[8] = molecular target: Tyrosine-protein kinase receptor UFO (Homo sapiens) (UniProt P30530); assay: Inhibition of human recombinant AXL at 500 nM in presence of ATP by radiometric assay relative to control; method in brief: as §1
Tyrosine-protein kinase receptor UFO (Homo sapiens), sequence (P30530 whole entry): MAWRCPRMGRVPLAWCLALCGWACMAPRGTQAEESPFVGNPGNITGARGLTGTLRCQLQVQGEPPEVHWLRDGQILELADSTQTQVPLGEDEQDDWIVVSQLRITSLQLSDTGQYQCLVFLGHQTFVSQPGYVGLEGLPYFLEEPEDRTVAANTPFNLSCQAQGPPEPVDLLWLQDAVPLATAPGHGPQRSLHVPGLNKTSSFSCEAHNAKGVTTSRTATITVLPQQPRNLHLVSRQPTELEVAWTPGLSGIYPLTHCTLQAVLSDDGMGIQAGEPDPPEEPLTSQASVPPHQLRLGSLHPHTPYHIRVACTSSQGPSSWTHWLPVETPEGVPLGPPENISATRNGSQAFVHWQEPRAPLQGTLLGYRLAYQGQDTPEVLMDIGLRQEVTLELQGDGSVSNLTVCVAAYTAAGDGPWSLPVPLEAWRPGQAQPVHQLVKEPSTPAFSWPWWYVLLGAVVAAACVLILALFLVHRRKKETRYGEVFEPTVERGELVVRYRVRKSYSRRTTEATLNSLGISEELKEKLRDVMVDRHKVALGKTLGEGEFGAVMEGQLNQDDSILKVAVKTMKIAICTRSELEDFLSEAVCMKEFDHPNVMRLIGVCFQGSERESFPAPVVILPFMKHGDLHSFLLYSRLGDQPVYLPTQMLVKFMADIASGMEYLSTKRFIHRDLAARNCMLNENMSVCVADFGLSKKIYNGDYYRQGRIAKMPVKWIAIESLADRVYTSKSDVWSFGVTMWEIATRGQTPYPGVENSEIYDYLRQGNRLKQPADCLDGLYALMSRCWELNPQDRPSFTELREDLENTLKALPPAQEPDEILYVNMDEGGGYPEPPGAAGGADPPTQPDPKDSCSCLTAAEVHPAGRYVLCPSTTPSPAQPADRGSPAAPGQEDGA

Proto-oncogene tyrosine-protein kinase receptor Ret (Homo sapiens), sequence (P07949 whole entry): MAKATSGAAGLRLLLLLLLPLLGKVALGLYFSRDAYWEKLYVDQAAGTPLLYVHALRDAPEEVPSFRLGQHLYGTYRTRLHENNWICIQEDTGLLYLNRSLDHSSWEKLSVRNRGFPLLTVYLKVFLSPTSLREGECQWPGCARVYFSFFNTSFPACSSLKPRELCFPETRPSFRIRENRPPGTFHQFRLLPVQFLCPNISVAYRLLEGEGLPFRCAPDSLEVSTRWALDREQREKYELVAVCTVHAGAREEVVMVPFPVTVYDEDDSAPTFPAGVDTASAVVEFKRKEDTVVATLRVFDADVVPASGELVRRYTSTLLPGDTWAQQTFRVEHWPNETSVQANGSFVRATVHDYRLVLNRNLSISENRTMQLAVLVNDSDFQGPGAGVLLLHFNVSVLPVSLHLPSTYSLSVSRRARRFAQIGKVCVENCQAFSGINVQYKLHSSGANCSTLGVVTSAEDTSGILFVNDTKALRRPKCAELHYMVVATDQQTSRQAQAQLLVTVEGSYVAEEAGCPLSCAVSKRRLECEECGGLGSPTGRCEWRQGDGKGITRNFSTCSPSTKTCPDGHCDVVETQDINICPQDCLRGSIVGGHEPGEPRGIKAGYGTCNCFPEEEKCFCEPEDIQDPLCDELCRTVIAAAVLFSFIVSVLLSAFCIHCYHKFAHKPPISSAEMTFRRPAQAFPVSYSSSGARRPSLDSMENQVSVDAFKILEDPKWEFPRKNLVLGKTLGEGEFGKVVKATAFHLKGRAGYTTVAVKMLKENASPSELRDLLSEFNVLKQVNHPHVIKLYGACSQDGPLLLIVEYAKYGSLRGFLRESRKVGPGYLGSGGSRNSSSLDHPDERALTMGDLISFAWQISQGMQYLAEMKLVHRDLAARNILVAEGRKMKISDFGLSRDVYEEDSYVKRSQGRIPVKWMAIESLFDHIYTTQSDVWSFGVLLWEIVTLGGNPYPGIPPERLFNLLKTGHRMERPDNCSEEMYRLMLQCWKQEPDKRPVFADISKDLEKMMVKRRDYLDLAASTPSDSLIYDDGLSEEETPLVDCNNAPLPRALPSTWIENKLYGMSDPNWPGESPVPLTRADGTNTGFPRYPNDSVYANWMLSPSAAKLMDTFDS
Serine/threonine-protein kinase ATR (Homo sapiens), sequence (Q13535 whole entry, looked up): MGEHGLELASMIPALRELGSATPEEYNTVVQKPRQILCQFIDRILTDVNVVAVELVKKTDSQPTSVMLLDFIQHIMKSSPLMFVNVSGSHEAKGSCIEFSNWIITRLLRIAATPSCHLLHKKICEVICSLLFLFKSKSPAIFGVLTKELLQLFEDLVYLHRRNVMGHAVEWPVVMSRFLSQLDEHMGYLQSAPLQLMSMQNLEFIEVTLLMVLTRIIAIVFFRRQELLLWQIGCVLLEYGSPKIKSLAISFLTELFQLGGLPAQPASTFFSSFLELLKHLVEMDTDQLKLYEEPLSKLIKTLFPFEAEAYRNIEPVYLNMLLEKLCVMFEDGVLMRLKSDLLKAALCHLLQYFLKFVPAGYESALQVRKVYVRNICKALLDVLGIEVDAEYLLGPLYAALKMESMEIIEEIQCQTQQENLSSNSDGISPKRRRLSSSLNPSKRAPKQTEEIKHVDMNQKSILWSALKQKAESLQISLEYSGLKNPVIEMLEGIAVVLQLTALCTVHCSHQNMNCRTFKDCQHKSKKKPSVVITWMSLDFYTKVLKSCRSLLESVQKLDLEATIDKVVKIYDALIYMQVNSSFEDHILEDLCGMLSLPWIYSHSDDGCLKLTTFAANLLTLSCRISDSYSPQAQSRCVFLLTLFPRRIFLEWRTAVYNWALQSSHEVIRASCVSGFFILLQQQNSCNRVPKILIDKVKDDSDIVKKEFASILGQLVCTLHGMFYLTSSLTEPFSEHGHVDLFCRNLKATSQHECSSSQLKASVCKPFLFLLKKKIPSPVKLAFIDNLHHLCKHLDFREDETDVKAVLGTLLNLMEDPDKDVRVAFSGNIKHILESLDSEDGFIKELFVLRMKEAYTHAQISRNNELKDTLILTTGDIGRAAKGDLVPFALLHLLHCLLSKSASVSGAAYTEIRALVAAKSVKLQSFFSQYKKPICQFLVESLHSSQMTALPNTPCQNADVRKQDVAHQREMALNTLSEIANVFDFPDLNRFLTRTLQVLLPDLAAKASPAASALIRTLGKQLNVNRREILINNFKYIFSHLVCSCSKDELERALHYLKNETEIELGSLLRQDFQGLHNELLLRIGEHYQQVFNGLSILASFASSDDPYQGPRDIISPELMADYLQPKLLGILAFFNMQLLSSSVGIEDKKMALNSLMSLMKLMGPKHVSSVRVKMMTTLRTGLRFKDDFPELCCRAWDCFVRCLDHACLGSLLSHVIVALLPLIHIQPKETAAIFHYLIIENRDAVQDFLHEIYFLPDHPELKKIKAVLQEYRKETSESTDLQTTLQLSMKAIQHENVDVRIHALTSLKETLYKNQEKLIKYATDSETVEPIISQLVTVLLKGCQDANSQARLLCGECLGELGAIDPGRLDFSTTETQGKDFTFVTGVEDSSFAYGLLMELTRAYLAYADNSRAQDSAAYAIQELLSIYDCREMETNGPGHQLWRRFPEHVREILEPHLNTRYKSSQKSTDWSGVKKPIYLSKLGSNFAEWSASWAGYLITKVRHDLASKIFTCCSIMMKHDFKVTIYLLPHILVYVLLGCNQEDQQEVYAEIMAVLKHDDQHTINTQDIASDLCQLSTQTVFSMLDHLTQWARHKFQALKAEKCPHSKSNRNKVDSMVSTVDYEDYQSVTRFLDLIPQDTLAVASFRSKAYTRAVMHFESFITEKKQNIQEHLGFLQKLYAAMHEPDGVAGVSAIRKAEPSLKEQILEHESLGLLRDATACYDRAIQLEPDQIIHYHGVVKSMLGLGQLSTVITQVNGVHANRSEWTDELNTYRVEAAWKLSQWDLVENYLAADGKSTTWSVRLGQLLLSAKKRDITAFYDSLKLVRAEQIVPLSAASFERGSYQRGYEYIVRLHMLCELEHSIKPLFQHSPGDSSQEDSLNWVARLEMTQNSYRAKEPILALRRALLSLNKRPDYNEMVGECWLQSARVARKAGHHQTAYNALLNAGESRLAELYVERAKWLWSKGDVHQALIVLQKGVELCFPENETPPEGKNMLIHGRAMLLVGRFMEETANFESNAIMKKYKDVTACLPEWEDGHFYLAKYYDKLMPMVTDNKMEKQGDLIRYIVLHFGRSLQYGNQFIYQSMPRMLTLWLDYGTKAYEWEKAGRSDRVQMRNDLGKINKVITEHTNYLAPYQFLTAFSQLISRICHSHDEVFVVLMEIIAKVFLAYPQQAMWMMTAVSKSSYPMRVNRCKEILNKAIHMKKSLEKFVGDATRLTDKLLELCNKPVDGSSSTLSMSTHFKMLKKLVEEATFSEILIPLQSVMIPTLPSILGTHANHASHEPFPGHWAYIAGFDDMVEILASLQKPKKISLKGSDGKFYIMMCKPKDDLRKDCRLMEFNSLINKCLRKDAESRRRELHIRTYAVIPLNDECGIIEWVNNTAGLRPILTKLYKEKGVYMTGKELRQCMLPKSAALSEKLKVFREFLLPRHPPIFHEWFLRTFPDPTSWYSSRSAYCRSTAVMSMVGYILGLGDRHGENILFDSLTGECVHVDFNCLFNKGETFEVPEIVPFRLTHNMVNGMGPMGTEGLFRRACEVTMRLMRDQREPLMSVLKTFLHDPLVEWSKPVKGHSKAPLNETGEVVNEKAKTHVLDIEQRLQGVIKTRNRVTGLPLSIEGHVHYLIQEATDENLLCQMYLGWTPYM

O=C(N[C@@H](C1CC1)C(F)(F)F)c1cc(-c2cnn3cc(-c4ccc(F)cc4)cnc23)cs1
fold change (FC) [1]: 0

CC(C)[C@H](NC(=O)c1cc(-c2cnn3cc(-c4ccc(OCCN5CCCCC5)cc4)cnc23)cs1)C(F)(F)F
fold change (FC) [2]: 0.84

CNC(=O)c1ccccc1Oc1nc(Nc2cc(OC)c(OC)c(OC)c2)ncc1Br
fold change (FC) [3]: 0 | inhibition [4]: 4% | inhibition [5]: 0% | fold change (FC) [6]: 0 | fold change (FC) [7]: 0.04 | inhibition [8]: 5%
